Test results as given in ChEMBL document CHEMBL3596149, “Thermodynamics and kinetic studies in the binding interaction of cyclic naphthalene diimide derivatives with double stranded DNAs” (Bioorg Med Chem, 2015).
Calls of active or inactive are those of the source. The rule behind the calls is not given here.

Experiments:
Calf thymus DNA [1] = test: Binding affinity to calf thymus DNA assessed as delta(logK)/delta(log[Na+]) ratio at 0.05 to 0.125 M NaCl by UV-vis titration method; assay type: nucleic-acid assay; conditions: Bos taurus
Outline: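 Binding constants for CT-DNA were measured by UV-vis Scatchard titration in 10 mM MES pH 6.25 with 1 mM EDTA at varied NaCl. The ratio is the slope of log K plotted against −log[Na+].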

Calf thymus DNA [2] = test: Binding affinity to calf thymus DNA assessed as association constant by stopped flow kinetics assay; assay type: nucleic-acid assay; conditions: Bos taurus
Outline: (§1)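 Ligand was mixed with DNA in a stopped-flow instrument, in 10 mM MES pH 6.25 with 0.1 M NaCl and 1 mM EDTA. Ligand to DNA base-pair ratio was 1:10. Absorbance was followed at the ligand maximum (383 nm). Traces were fitted to a single exponential, and apparent rate constants were plotted against DNA concentration.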

[3] = Binding affinity to poly[d(A-T)]2 DNA (unknown origin) assessed as association constant by stopped flow kinetics assay; outline: as §1
[4] = Binding affinity to poly[d(G-C)]2 DNA (unknown origin) assessed as association constant by stopped flow kinetics assay; outline: as §1
Calf thymus DNA [5] = test: Binding affinity to calf thymus DNA assessed as dissociation constant by stopped flow kinetics assay; assay type: nucleic-acid assay, Bos taurus
Outline: (§2)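 Dissociation was SDS-driven and measured by stopped-flow. Equal volumes of 1% SDS and ligand–DNA complex (ligand:bp 1:10) were mixed rapidly. Buffer was 10 mM MES pH 6.25 with 100 mM NaCl and 1 mM EDTA. Absorbance was recorded over time, and k_d was obtained by nonlinear fitting of the trace.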

[6] = Binding affinity to poly[d(A-T)]2 DNA (unknown origin) assessed as dissociation constant by stopped flow kinetics assay; outline: as §2
[7] = Binding affinity to poly[d(G-C)]2 DNA (unknown origin) assessed as dissociation constant by stopped flow kinetics assay; outline: as §2
Calf thymus DNA [8] = test: Binding affinity to calf thymus DNA assessed as hypochromicity by UV-vis titration method; assay type: nucleic-acid assay; conditions: Bos taurus
Outline: (§3)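 Titration was the same as the UV-vis binding titration: 6.7 µM ligand, 10 mM MES pH 6.25, 100 mM NaCl, 1 mM EDTA, 25°C. Hypochromicity was calculated as H% = (A383 free − A383 bound)/A383 free × 100.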

[9] = Binding affinity to poly[d(A-T)]2 DNA (unknown origin) assessed as hypochromicity by UV-vis titration method; outline: as §3
[10] = Binding affinity to poly[d(G-C)]2 DNA (unknown origin) assessed as hypochromicity by UV-vis titration method; outline: as §3
Calf thymus DNA [11] = test: Binding affinity to calf thymus DNA assessed as change in enthalpy by thermodynamics analysis; assay type: nucleic-acid assay; conditions: Bos taurus
Outline: (§4)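 Binding constants for CT-DNA were obtained by UV-vis titration at 20–27.5°C in 10 mM MES pH 6.25 with 0.1 M NaCl and 1 mM EDTA. ΔH and ΔS were taken from a van't Hoff plot of lnK vs 1/T. ΔG at 25°C came from the Gibbs equation.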

Calf thymus DNA [12] = test: Binding affinity to calf thymus DNA assessed as change in entropy by thermodynamics analysis; assay type: nucleic-acid assay; conditions: Bos taurus; outline: as §4
Calf thymus DNA [13] = test: Binding affinity to calf thymus DNA assessed as change in free energy at 25 degC by thermodynamics analysis; assay type: nucleic-acid assay; conditions: Bos taurus; outline: as §4
Nucleic Acid = test: Induction of DNA intercalation of pUC19 DNA assessed as compound level causing DNA re-supercoiling in presence of topoisomerase-1 incubated for 1 hr at 37 degC by electrophoresis method; assay type: nucleic-acid assay; conditions: Escherichia coli
Outline: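 pUC19 (0.25 µg) was preincubated with 5 U topoisomerase I for 5 min at 37°C. Reaction buffer was 35 mM Tris-HCl pH 8.0, 72 mM KCl, 5 mM MgCl2, 5 mM DTT, 5 mM spermidine and 0.1% BSA. Ligand (2.0–50 µM) was then added for 1 h at 37°C. After SDS/proteinase K treatment, extraction and ethanol precipitation, DNA was run on 1% agarose in TAE (18 V, 3.5 h) and GelStar-stained.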

Calf thymus DNA [14] = test: Binding affinity to calf thymus DNA assessed as increase in positive and negative CD bands at 5 to 50 uM at 25 degC by CD spectroscopy; assay type: nucleic-acid assay; conditions: Bos taurus
Outline: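 Ligand at 5–50 µM was added to 100 µM/bp CT-DNA in 10 mM MES pH 6.25 with 100 mM NaCl and 1 mM EDTA, at 25°C. CD spectra were recorded, including the induced CD region at 320–400 nm.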

[15] = Selectivity index, ratio of binding constant K for calf thymus DNA to binding constant K for poly[d(G-C)]2 DNA (unknown origin)
Outline: (§5)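 The ratio uses binding constants from UV-vis Scatchard/McGhee–von Hippel titrations. Conditions were 6.7 µM ligand, 25°C, 10 mM MES pH 6.25, 100 mM NaCl, 1 mM EDTA.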

[16] = Selectivity index, ratio of binding constant K for poly[d(A-T)]2 DNA (unknown origin) to binding constant K for poly[d(G-C)]2 DNA (unknown origin); outline: as §5

Structure (SMILES)	Ratio (Calf thymus DNA [1])	K (Calf thymus DNA [2])	K [3]	K [4]	Kd (Calf thymus DNA [5])	Kd [6]	Kd [7]	Activity (Calf thymus DNA [8])	Activity [9]	Activity [10]	deltaH (Calf thymus DNA [11])	deltaS (Calf thymus DNA [12])	deltaG (Calf thymus DNA [13])	Activity (Nucleic Acid)	Activity (Calf thymus DNA [14])	Selectivity Index [15]	Selectivity Index [16]
CN(C)CCCN1C(=O)c2ccc3c4c(ccc(c24)C1=O)C(=O)N(CCCN(C)C)C3=O	0.83	120000 M⁻¹ s⁻¹	260000 M⁻¹ s⁻¹	84000 M⁻¹ s⁻¹	1.1 s⁻¹	2.6 s⁻¹	0.3 s⁻¹	62%	60%	61%	-6.7 kcal/mol	0.003 kcal/mol	-7.6 kcal/mol				
CN1CCCNC(=O)c2ccc(cc2)C(=O)NCCCN(C)CCCN2C(=O)c3ccc4c5c(ccc(c35)C2=O)C(=O)N(CCC1)C4=O	0.74	120000 M⁻¹ s⁻¹	32000 M⁻¹ s⁻¹	26000 M⁻¹ s⁻¹	1.1 s⁻¹	4.2 s⁻¹	1 s⁻¹	60%	49%	61%	9.2 kcal/mol	0.054 kcal/mol	-7 kcal/mol	10 µM	Active		
O=C1NCCCN2CCN(CCCN3C(=O)c4ccc5c6c(ccc(c46)C3=O)C(=O)N(CCCN3CCN(CCCNC(=O)c4ccc1cc4)CC3)C5=O)CC2	0.72	60000 M⁻¹ s⁻¹	120000 M⁻¹ s⁻¹	34000 M⁻¹ s⁻¹	0.1 s⁻¹	0.15 s⁻¹	0.003 s⁻¹	60%	47%	61%	7.8 kcal/mol	0.053 kcal/mol	-8 kcal/mol	2 µM		9	9
